Experimental data from ChEMBL document CHEMBL1629431, “Synthesis and antitumor activity of some 2, 3-disubstituted quinazolin-4(3H)-ones and 4, 6- disubstituted- 1, 2, 3, 4-tetrahydroquinazolin-2H-ones” (2010).

Experiments:
Type in all cases: functional
SK-MEL-2 = test: Growth inhibition of human SK-MEL-2 cells at 10 uM after 48 hrs by coulter counter method; details: SK-MEL-2, 48 h, read-out: GI
Outline: (§1)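 Single high-dose NCI 60-cell-line panel screen across nine tumor subpanels. Test solutions (0.2 mL) were added in duplicate to wells holding 1.8 mL of culture at 6 × 10⁴ cells/mL. Controls got PBS and DMSO at identical dilutions. Incubation was 48 h at 37 °C in humidified 5% CO₂. Cells were diluted 10-fold in saline, Coulter-counted and dilution-corrected. Results were expressed as percent growth inhibition versus control.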

CCRF-CEM = test: Growth inhibition of human CCRF-CEM cells at 10 uM after 48 hrs by coulter counter method; details: read-out: GI; outline: as §1
NCI-H226 = test: Growth inhibition of human NCI-H226 cells at 10 uM after 48 hrs by coulter counter method; details: NCI-H226, 48 h, read-out: GI; outline: as §1
HCT-116 = test: Growth inhibition of human HCT116 cells at 10 uM after 48 hrs by coulter counter method; details: HCT-116, 48 h, read-out: GI; outline: as §1
K562 = test: Growth inhibition of human K562 cells at 10 uM after 48 hrs by coulter counter method; details: K562, 48 h, read-out: GI; outline: as §1
CAKI-1 = test: Growth inhibition of human Caki1 cells at 10 uM after 48 hrs by coulter counter method; details: CAKI-1, 48 h, read-out: GI; outline: as §1
786-0 = test: Growth inhibition of human 786-0 cells at 10 uM after 48 hrs by coulter counter method; details: 786-0, 48 h, read-out: GI; outline: as §1
HL-60(TB) = test: Growth inhibition of human HL-60(TB) cells at 10 uM after 48 hrs by coulter counter method; details: HL-60, 48 h, read-out: GI
Outline: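 Part of the NCI 60-cell-line single-high-dose panel. Cells were seeded at 6 × 10⁴ cells/mL with test solution in duplicate wells, alongside PBS/DMSO controls at identical dilutions. Plates were held 48 h at 37 °C in a humidified 5% CO₂ incubator. Cells were then diluted 10-fold in saline and counted by Coulter counter, with counts corrected for dilution. Results are percent growth of treated cells, reported as GI %.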

MCF7 = test: Growth inhibition of human MCF7 cells at 10 uM after 48 hrs by coulter counter method; details: MCF7, 48 h, read-out: GI; outline: as §1
SF-268 = test: Growth inhibition of human SF268 cells at 10 uM after 48 hrs by coulter counter method; details: SF-268, 48 h, read-out: GI; outline: as §1
OVCAR-4 = test: Growth inhibition of human OVCAR4 cells at 10 uM after 48 hrs by coulter counter method; details: OVCAR-4, 48 h, read-out: GI; outline: as §1
UO-31 = test: Growth inhibition of human UO31 cells at 10 uM after 48 hrs by coulter counter method; details: UO-31, 48 h, read-out: GI; outline: as §1
PC-3 = test: Growth inhibition of human PC3 cells at 10 uM after 48 hrs by coulter counter method; details: PC-3, 48 h, read-out: GI; outline: as §1
[1] = Growth inhibition of human Hs 578T cells at 10 uM after 48 hrs by coulter counter method; details: read-out: GI; outline: as §1
UACC-62 = test: Growth inhibition of human UACC62 cells at 10 uM after 48 hrs by coulter counter method; details: UACC-62, 48 h, read-out: GI; outline: as §1
NCI-H23 = test: Growth inhibition of human NCI-H23 cells at 10 uM after 48 hrs by coulter counter method; details: NCI-H23, 48 h, read-out: GI; outline: as §1
SK-OV-3 = test: Growth inhibition of human SKOV3 cells at 10 uM after 48 hrs by coulter counter method; details: SK-OV-3, 48 h, read-out: GI; outline: as §1
KM12 = test: Growth inhibition of human KM12 cells at 10 uM after 48 hrs by coulter counter method; details: KM12, 48 h, read-out: GI; outline: as §1
MOLT-4 = test: Growth inhibition of human MOLT4 cells at 10 uM after 48 hrs by coulter counter method; details: MOLT-4, 48 h, read-out: GI; outline: as §1
SN12C = test: Growth inhibition of human SN12C cells at 10 uM after 48 hrs by coulter counter method; details: read-out: GI; outline: as §1
SK-MEL-28 = test: Growth inhibition of human SK-MEL-28 cells at 10 uM after 48 hrs by coulter counter method; details: SK-MEL-28, 48 h, read-out: GI; outline: as §1
M14 = test: Growth inhibition of human M14 cells at 10 uM after 48 hrs by coulter counter method; details: M14, 48 h, read-out: GI; outline: as §1
T47D = test: Growth inhibition of human T47D cells at 10 uM after 48 hrs by coulter counter method; details: read-out: GI; outline: as §1
MDA-MB-468 = test: Growth inhibition of human MDA-MB-468 cells at 10 uM after 48 hrs by coulter counter method; details: MDA-MB-468, 48 h, read-out: GI; outline: as §1
SNB-75 = test: Growth inhibition of human SNB75 cells at 10 uM after 48 hrs by coulter counter method; details: SNB-75, 48 h, read-out: GI; outline: as §1
HOP-92 = test: Growth inhibition of human HOP92 cells at 10 uM after 48 hrs by coulter counter method; details: HOP-92, 48 h, read-out: GI; outline: as §1
NCI-H522 = test: Growth inhibition of human NCI-H522 cells at 10 uM after 48 hrs by coulter counter method; details: NCI-H522, 48 h, read-out: GI; outline: as §1
OVCAR-8 = test: Growth inhibition of human OVCAR8 cells at 10 uM after 48 hrs by coulter counter method; details: OVCAR-8, 48 h, read-out: GI; outline: as §1
SR = test: Growth inhibition of human SR cells at 10 uM after 48 hrs by coulter counter method; details: read-out: GI; outline: as §1
U-251 = test: Growth inhibition of human U251 cells at 10 uM after 48 hrs by coulter counter method; details: U-251, 48 h, read-out: GI; outline: as §1
A549 = test: Growth inhibition of human A549 cells at 10 uM after 48 hrs by coulter counter method; details: A549, 48 h, read-out: GI; outline: as §1
IGROV-1 = test: Growth inhibition of human IGROV1 cells at 10 uM after 48 hrs by coulter counter method; details: IGROV-1, 48 h, read-out: GI; outline: as §1
SF-539 = test: Growth inhibition of human SF539 cells at 10 uM after 48 hrs by coulter counter method; details: SF-539, 48 h, read-out: GI; outline: as §1
MDA-MB-231 = test: Growth inhibition of human MDA-MB-231 cells at 10 uM after 48 hrs by coulter counter method; details: MDA-MB-231, 48 h, read-out: GI; outline: as §1
COLO 205 = test: Growth inhibition of human COLO205 cells at 10 uM after 48 hrs by coulter counter method; details: COLO 205, 48 h, read-out: GI; outline: as §1
HT-29 = test: Growth inhibition of human HT-29 cells at 10 uM after 48 hrs by coulter counter method; details: HT-29, 48 h, read-out: GI; outline: as §1
BT-549 = test: Growth inhibition of human BT549 cells at 10 uM after 48 hrs by coulter counter method; details: BT-549, 48 h, read-out: GI; outline: as §1

SMILES | inhibition of growth at 10 µM (SK-MEL-2) | inhibition of growth at 10 µM (NCI-H226) | inhibition of growth at 10 µM (HCT-116) | inhibition of growth at 10 µM (K562) | inhibition of growth at 10 µM (CAKI-1) | inhibition of growth at 10 µM (786-0) | inhibition of growth at 10 µM (HL-60(TB)) | inhibition of growth at 10 µM (MCF7) | inhibition of growth at 10 µM (SF-268) | inhibition of growth at 10 µM (OVCAR-4) | inhibition of growth at 10 µM (UO-31) | inhibition of growth at 10 µM (PC-3) | inhibition of growth at 10 µM [1] | inhibition of growth at 10 µM (UACC-62) | inhibition of growth at 10 µM (NCI-H23) | inhibition of growth at 10 µM (SK-OV-3) | inhibition of growth at 10 µM (KM12) | inhibition of growth at 10 µM (SN12C) | inhibition of growth at 10 µM (SK-MEL-28) | inhibition of growth at 10 µM (M14) | other results
O=c1c2ccccc2nc(Nc2nnc(-c3ccc(Cl)cc3)s2)n1-c1ccccc1 | 30% | 30% | 30% | 30% | 30% | 30% | 30% | 30% | 30% | 30% | 30% | 30% | 30% | 30% | 30% | 30% | 30% | 30% | 30% | 30% | inhibition of growth at 10 µM (CCRF-CEM): 30%; inhibition of growth at 10 µM (MOLT-4): 30%; inhibition of growth at 10 µM (T47D): 30%; inhibition of growth at 10 µM (MDA-MB-468): 30%; inhibition of growth at 10 µM (SNB-75): 30%; inhibition of growth at 10 µM (HOP-92): 30%; inhibition of growth at 10 µM (NCI-H522): 31.9%; inhibition of growth at 10 µM (OVCAR-8): 30%; inhibition of growth at 10 µM (SR): 30%; inhibition of growth at 10 µM (U-251): 30%; inhibition of growth at 10 µM (A549): 30%; inhibition of growth at 10 µM (IGROV-1): 65.9%; inhibition of growth at 10 µM (SF-539): 30%; inhibition of growth at 10 µM (MDA-MB-231): 30%; inhibition of growth at 10 µM (COLO 205): 30%
O=c1c2ccccc2nc(-n2ccnc2)n1-c1ccc(Cl)cc1 | 30% | 30% | 30% | 37.1% | 30% | 30% | 30% | 30% | 30% | 30% | 30% | 40.3% | 30% | 30% | 30% | 30% | 30% | 30% | 30% | 30% | inhibition of growth at 10 µM (HT-29): 30%; inhibition of growth at 10 µM (MOLT-4): 47.7%; inhibition of growth at 10 µM (BT-549): 30%; inhibition of growth at 10 µM (T47D): 39%; inhibition of growth at 10 µM (MDA-MB-468): 30%; inhibition of growth at 10 µM (SNB-75): 30%; inhibition of growth at 10 µM (HOP-92): 30%; inhibition of growth at 10 µM (NCI-H522): 30%; inhibition of growth at 10 µM (OVCAR-8): 30%; inhibition of growth at 10 µM (U-251): 30%; inhibition of growth at 10 µM (A549): 30%; inhibition of growth at 10 µM (IGROV-1): 30%; inhibition of growth at 10 µM (SF-539): 30%; inhibition of growth at 10 µM (MDA-MB-231): 30%; inhibition of growth at 10 µM (COLO 205): 30%
COc1ccc(-n2c(-n3ccnc3)nc3ccccc3c2=O)cc1 | 30% | 30% | 30% | 30.8% | 30% | 30% | 30% | 30% | 30% | 30% | 30% | 30% | 30% | 30% | 30% | 30% | 30% | 30% | 30% | 30% | inhibition of growth at 10 µM (CCRF-CEM): 30%; inhibition of growth at 10 µM (HT-29): 30%; inhibition of growth at 10 µM (BT-549): 30%; inhibition of growth at 10 µM (T47D): 30%; inhibition of growth at 10 µM (MDA-MB-468): 30%; inhibition of growth at 10 µM (SNB-75): 30%; inhibition of growth at 10 µM (NCI-H522): 30%; inhibition of growth at 10 µM (OVCAR-8): 30%; inhibition of growth at 10 µM (U-251): 30%; inhibition of growth at 10 µM (A549): 30%; inhibition of growth at 10 µM (IGROV-1): 30%; inhibition of growth at 10 µM (SF-539): 30%; inhibition of growth at 10 µM (MDA-MB-231): 30%; inhibition of growth at 10 µM (COLO 205): 30%
